Among all 200,000 compounds or so, about 2,000 (1%) were called active.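 How the source made its calls: active means inhibition above the campaign mean inhibition of all tested compounds plus 3 SD (cut at about 20% in these data); inactive means the rest.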 This excerpt belongs to a sample that is enriched for actives.
biological target: Neuropeptide Y receptor type 1 (Homo sapiens) (UniProt P25929); experiment: NPY-Y1 receptor antagonists, primary screen, cell-based (AID 1040); details: HEK293-CNG Y1 cells, membrane potential fluorescence; at 3.6 µM; active compounds read high; NPY at EC95, then isoproterenol;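 further: 0% = DMSO wells given NPY plus isoproterenol and 100% = isoproterenol alone without NPY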
Method in brief: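 Material: HEK293 cells co-expressing NPY Y1 receptor and cyclic-nucleotide gated channel. Timing: compound incubation 1 h at room temperature, readout 45 min post-stimulation. Signal: fluorescence, membrane potential probe.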

Chain of Neuropeptide Y receptor type 1 (Homo sapiens) (P25929 whole entry, looked up): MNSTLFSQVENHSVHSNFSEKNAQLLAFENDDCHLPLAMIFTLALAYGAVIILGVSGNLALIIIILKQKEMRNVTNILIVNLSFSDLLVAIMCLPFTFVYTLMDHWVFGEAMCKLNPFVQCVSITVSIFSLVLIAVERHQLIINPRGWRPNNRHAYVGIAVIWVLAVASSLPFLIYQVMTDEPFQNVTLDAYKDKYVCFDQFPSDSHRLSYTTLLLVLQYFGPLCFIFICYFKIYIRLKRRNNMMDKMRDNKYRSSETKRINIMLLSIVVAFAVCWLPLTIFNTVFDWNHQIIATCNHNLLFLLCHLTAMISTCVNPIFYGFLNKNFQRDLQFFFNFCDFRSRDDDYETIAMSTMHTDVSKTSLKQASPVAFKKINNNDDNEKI

Compound | inhibition
COc1ccc(C(=O)O/N=C(\N)Cc2ccc(Cl)cc2Cl)cc1OC | -3.58% (inactive)
C=CCOC(=O)C1=C(C)OC(N)=C(C#N)C1c1ccc(F)cc1 (stereo unspecified) | -1.17% (inactive)
CN1CCN(CCCCOc2ccccc2-c2ccccc2)CC1 | 12.9% (inactive)
O=[N+]([O-])c1ccc(N2CCN(S(=O)(=O)c3ccccc3)CC2)cc1N1CCc2ccccc2C1 | 4.34% (inactive)
O=C(O)CCc1nc2cc(Cl)ccc2n(Cc2ccccc2)c1=O | 5.7% (inactive)
CCOc1cccc(SCc2noc(C(=O)NC(C)C)c2C(=O)O)c1 | 11% (inactive)
COc1ccc(Cc2nnc(N/N=C/c3ccccc3O)[nH]c2=O)cc1OC | 7.54% (inactive)
Cc1c(CN2CCCC(C(=O)c3cccc(Cl)c3)C2)c(=O)n(-c2ccccc2)n1C (stereo unspecified) | -2.25% (inactive)
CC1(C)OC(=O)C(=CNC(CO)C(=O)O)C(=O)O1 (stereo unspecified) | 0.88% (inactive)
O=C1C2N=NN(CC(=O)N3N=C(c4cccc5ccccc45)CC3c3ccccc3)C2C(=O)N1c1ccccc1 (stereo unspecified) | 6.21% (inactive)
CCOc1cccc(OCCCOc2cccc3cccnc23)c1 | 1.99% (inactive)
Cc1cccc2cc(CN(Cc3cccs3)C(=S)NCc3ccco3)c(=O)[nH]c12 | -4.05% (inactive)
Cc1ccc(OCC(=O)Nn2cnc3ccccc32)cc1 | 8.06% (inactive)
O=C(c1cc(-c2ccccc2O)on1)N1CCCC1 | -3.05% (inactive)
CCCOC(=O)c1[nH]c2c(c1C)C(=O)CC(c1cccs1)C2 (stereo unspecified) | 33.9% (active)
CC(C)C(=O)Nc1oc(-c2ccccc2)cc1C#N | 3.99% (inactive)
CCCOc1ccccc1C1CC(=O)Nc2cc3c(cc21)OCO3 (stereo unspecified) | 8.29% (inactive)
CCCCNC(=O)c1onc(CSc2cccc(OC)c2)c1C(=O)O | 28.4% (active)
CCCCN(CC)C(=O)c1ccc2c(c1)OCO2 | -2.36% (inactive)
O=C(COc1cccc(F)c1)Oc1ccc(C(=O)c2ccccc2)cc1 | 2.24% (inactive)
Cc1c(/C=N\NC(=O)c2cc3ccccc3o2)c2ccccc2n1C | 8.68% (inactive)
CC1(C)C=C2[C@H]3CC[C@@H]4[C@@]5(C)CCC(=O)C(C)(C)[C@@H]5CC[C@@]4(C)[C@]3(C)CC[C@@]2(C(=O)O)CC1 | 2.69% (inactive)
CCCOC(=O)c1cc2ccccc2oc1=O | 1.89% (inactive)
COc1ccc(C2Nc3ccccc3C(=O)N2c2ccc(F)cc2)cc1Cn1nnc2ccccc21 (stereo unspecified) | -0.97% (inactive)

Compound | inhibition
O=C(NNC1=C(C(=O)C(F)(F)F)CCC1)c1ccncc1 | 0.61% (inactive)
Nc1ccc(Cl)c(S(=O)(=O)Nc2ccccc2Cl)c1 | -0.95% (inactive)
COc1ccc(C)cc1-n1nnnc1SCc1nc2ccccc2c(=O)[nH]1 | -0.32% (inactive)
Nc1nonc1-c1nc2ccccc2n1CCC(=O)O | 2.11% (inactive)
CC(=O)N1CC(C)c2scc(C)[n+]2-c2ccccc21 (stereo unspecified) | 23.1% (active)
CC(C)(C)NCc1cc(Br)ccc1OC1CCCC1 | 37.7% (active)
O=C(Nc1ccccc1Cl)/C(Cl)=C(\Cl)S(=O)c1ccccc1 (stereo unspecified) | 27.5% (active)
Cc1cc(C(C)(C)C)oc1C(=O)N(CC(=O)NC1CCCC1)Cc1ccc(Cl)cc1 | 28.1% (active)
CC(C)Oc1ccccc1C(=O)NC(CO)C(=O)O (stereo unspecified) | -2.02% (inactive)
Cc1ccsc1C(=O)N/N=C/c1ccc([N+](=O)[O-])cc1 | 2.54% (inactive)
Cc1occc1C(=O)N1CCCc2ccccc21 | 1.99% (inactive)
Cc1ccc(C)c(NC(=S)NCC(c2cccnc2)N2CCOCC2)c1 (stereo unspecified) | 0.28% (inactive)
N=c1c2c(-c3ccccc3)c(-c3ccccc3)n(Cc3ccccc3)c2ncn1CCCO | 73.2% (active)
COc1ccc(-c2oc3ncn(Cc4ccco4)c(=N)c3c2-c2ccc(OC)cc2)cc1 | 31.4% (active)
CC(=O)Nc1nonc1-c1nc2ccccc2n1Cc1ccccn1 | 1.23% (inactive)
CCOC(=O)N1CCN(S(=O)(=O)c2ccc(C(=O)Nc3ccc(F)cc3F)cc2)CC1 | 30.3% (active)
C/C(=N\NC(=S)NCc1ccccc1)c1ccc(Cl)cc1 | 21.7% (active)
CCCn1c(C(O)c2cc(OC)ccc2OC)nc2ccccc21 (stereo unspecified) | 6.38% (inactive)
CCOC(=O)c1cnn(Cc2ccccc2Cl)c1N | -2.37% (inactive)
O=C(NCCNc1ccc([N+](=O)[O-])cc1)c1cccc2c(Br)cccc12 | 10.2% (inactive)
CC(=O)c1cnc(SCC(=O)O)nc1C | -4% (inactive)
Cc1ccc2c(c1)C1CN(C)CCC1N2C(=S)Nc1ccc(Cl)cc1Cl (stereo unspecified) | 0.03% (inactive)
O=C(Nc1ccncc1)c1cc(-c2ccccn2)nc2ccc(Br)cc12 | -2.88% (inactive)
CC(=O)c1nn(-c2cccc(Br)c2)cc1C(=O)c1cccc2ccccc12 | -2.46% (inactive)

Compound | inhibition
O=C(CSc1nc2cc3c(cc2c(=O)n1CCC1=CCCCC1)OCO3)NCc1ccco1 | 26.8% (active)
CC(=O)N(CC1CCCO1)C1(C(=O)NC2CCCC2)CCCCC1 (stereo unspecified) | 1.44% (inactive)
Cc1cc2nc(-c3ccc(NC(=O)c4cccnc4)cc3)oc2cc1C | 29.8% (active)
CCC1(C)Cc2c(sc3nc(SC)nc(N)c23)CO1 (stereo unspecified) | -1.88% (inactive)
O=S(=O)(NCc1ccccc1)c1ccc(S(=O)(=O)N2CCCC2)cc1 | 1% (inactive)
COc1ccccc1C1C2=C(COC2=O)Nc2cc3c(cc21)OCO3 (stereo unspecified) | 36.2% (active)
O=C(NC(Nc1nc2ccc([N+](=O)[O-])cc2s1)(C(F)(F)F)C(F)(F)F)c1ccccc1 | 32.9% (active)
CCOC(=O)c1cccnc1NC(=O)c1ccncc1 | -1.05% (inactive)
COc1cc(NC(=O)c2cc([N+](=O)[O-])ccc2Br)ccc1NC(=O)c1ccco1 | 30.1% (active)
CCCCn1c(CN2CCN(CCO)CC2)nc2ccccc21 | 6.52% (inactive)
CCOC(=O)C1CCCN(C(=O)COc2ccc(N(C)S(=O)(=O)c3ccc(C)cc3)cc2)C1 (stereo unspecified) | 2% (inactive)
O=C(c1ccc(Cl)cc1)c1ccc(OCC(O)CN2CCCCC2)cc1 (stereo unspecified) | 6.02% (inactive)
CN(C)c1ccc(C(CNC(=O)c2ccc(F)cc2)c2c[nH]c3ccccc23)cc1 (stereo unspecified) | -7.11% (inactive)
COc1ccc(C(C[N+](=O)[O-])n2nc(C)cc2C)cc1 (stereo unspecified) | -2.49% (inactive)
Cc1cccc(N2CCC(NCc3c(C(=O)N4CCCCC4)nc4c(C)cccn34)CC2)c1 | 11% (inactive)
COc1ccc(Sc2nc(-c3ccccc3)ncc2OC)cc1 | 3.64% (inactive)
O=C(COC(=O)c1cnc(Cl)c(Cl)c1)NCc1ccco1 | 1.45% (inactive)
CCOC(=O)c1c(NC(=O)C2CC=CCC2C(=O)O)sc(C)c1CC (stereo unspecified) | 6.42% (inactive)
Cc1cccc2cc(CN(Cc3ccc4c(c3)OCO4)Cc3nnnn3C3CCCC3)c(=O)[nH]c12 | -4.12% (inactive)
COCCNC(=O)c1onc(CSc2cccc(C)c2)c1C(=O)O | 9.11% (inactive)
OCC1(Cc2ccccc2)CCN(Cc2cc3ccccc3o2)CC1 | 9.75% (inactive)
Cc1cccc(NC(=S)NCCN(C2CCCCC2)C2CCCC2)c1 | 21.2% (active)
CC(Oc1ccc(Br)cc1Br)C(=O)NC1CCCC1 (stereo unspecified) | 7.12% (inactive)
O=C(NCc1ccco1)c1ccc(NS(=O)(=O)c2cccc([N+](=O)[O-])c2)cc1 | -0.88% (inactive)

Compound | inhibition
O=C(CN1CCN(CC(=O)Nc2ccc3c(c2)OCO3)CC1)Nc1ccc(F)cc1 | -3.14% (inactive)
CC(=O)OC(C)C[N+](C)(C)C (stereo unspecified) | 25.2% (active)
COc1ccc(-c2[nH]ncc2/C=N/NC(=O)c2cc(Br)ccc2O)c(OC)c1 | 4.29% (inactive)
CC1CC1C(=O)OCC(=O)c1c(N)n(C)c(=O)n(C)c1=O (stereo unspecified) | 0.59% (inactive)
O=C(CN1CCN(c2ncc(C(F)(F)F)cc2Cl)CC1)Nc1ccc2c(c1)OCO2 | 23.8% (active)
Cc1nc(Cl)c2oc3ccccc3c2n1 | 3.46% (inactive)
C=C(C)Cn1c(SCC(=O)NCc2ccco2)nc2sc3c(c2c1=O)CCC3 | 8.57% (inactive)
Cc1ccc(S(=O)(=O)N2CCOCC2)cc1C(=O)NC(=S)N(Cc1ccccc1)C(C)C | 1.17% (inactive)
COc1cc2c(cc1/C=C1/NC(=O)N(c3ccccc3)C1=O)OCO2 | 6.09% (inactive)
Cc1ccc(SCC(=O)c2sc(-c3ccccc3)nc2C)cc1 | 8.05% (inactive)
O=C(COc1nc2ccccc2nc1N1CCOCC1)NCC(F)(F)F | 3.34% (inactive)
Cc1cc(SCC(=O)c2ccccc2)nc(SCC(=O)c2ccccc2)n1 | 18.3% (inactive)
NC(N)=N/N=C/c1ccc(OCc2ccc(Cl)cc2Cl)cc1 | 22.1% (active)
CC(C)N(C(=O)CSc1nc(COc2ccccc2)nc2ccccc12)C(C)C | 3.31% (inactive)
CN1CCN(c2ccc(NC(=O)c3ccc4c(c3)OCCO4)cc2Cl)CC1 | 12% (inactive)
CC(=O)Nc1cccc(-c2nc3ccccc3s2)c1C | 3.27% (inactive)
CCN1CCN(CCNC(=O)c2ccc(/C=C3/Sc4ccccc4N(Cc4cccc(C)c4)C3=O)cc2)CC1 | 23.1% (active)
Cc1ccc(OCCCn2c(=O)oc3ccccc32)cc1 | 8.49% (inactive)
Cc1ccc(-n2c(SCC(=O)Nc3ncc(Cl)cc3Cl)nc3ccccc32)cc1 | -2.49% (inactive)
O=C(NCCc1ccc(F)cc1)c1n[nH]c2ccccc12 | -0.22% (inactive)
CCCc1[nH]nc2c1C(c1ccc(Br)s1)C(C#N)=C(N)O2 (stereo unspecified) | 68.6% (active)
CCCOc1ccc(C(=O)NCCc2ccccc2)cc1 | 4.6% (inactive)
COc1ccc(CCNC2=C(Cl)C(=O)N(Cc3ccccc3)C2=O)cc1OC | -3.95% (inactive)
CCOC(=O)N1CCN(C(=O)c2cnc3n(c2=O)CCS3)CC1 | -1.03% (inactive)
